The entries come from a sample that favours hits as a whole.
Pf Dd2 inh – inhibitors of Plasmodium falciparum Dd2 growth | P. falciparum Dd2 growth, SYBR Green, 72 h; stronger effect = lower value | activity change, % at 10 µM | 2.3% of 94,000 active; in the data active = activity change below about -80%
IDH1 R132H inh – inhibitors of human IDH1 R132H | IDH1 R132H reductase, diaphorase/resazurin fluorescence, 60 min | AID 624101 | inhibition, % at 10 µM | O75874 | 0.18% of 70,000 active; in the data active = inhibition above about 34%;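 also: 0% = DMSO and 100% = no enzyme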
GASC1 inh – KDM4C (human) demethylase inhibition | Q9H3R0 | inhibition, % at 12.5 µM | 0.15% of 96,000 active | AID 720574 | GST-KDM4C 2-372, H3K9me3 peptide, LANCE TR-FRET;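 active = mean replicate inhibition above about 25%, with at least 55% of replicates also reaching it, limit read from the data, passing the limit was not always enough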
Target sequence (Q9H3R0 2-372 limits assumed): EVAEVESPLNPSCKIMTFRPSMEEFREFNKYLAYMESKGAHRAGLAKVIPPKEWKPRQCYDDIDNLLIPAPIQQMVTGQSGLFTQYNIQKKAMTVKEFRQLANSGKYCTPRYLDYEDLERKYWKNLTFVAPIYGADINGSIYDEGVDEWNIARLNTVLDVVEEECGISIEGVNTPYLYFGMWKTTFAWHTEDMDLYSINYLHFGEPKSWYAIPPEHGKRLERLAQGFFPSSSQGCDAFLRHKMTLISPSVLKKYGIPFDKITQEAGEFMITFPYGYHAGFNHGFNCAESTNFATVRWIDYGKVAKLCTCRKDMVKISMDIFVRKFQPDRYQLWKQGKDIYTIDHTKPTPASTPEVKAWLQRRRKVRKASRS
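Material: N-terminal GST-fused human GASC-1 (KDM4C) fragment, residues 2-372. Input: 10 nM enzyme. Incubation: enzyme reaction 30 min, then detection 60 min, both room temperature. Doses: one test concentration per compound. Read-out basis: inhibition from TR-FRET ratio decrease. Detection: LANCE TR-FRET, excitation 340 nm, emissions 618 and 671 nm.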
The depositor's hits bear a star; x = no result given; ! = not active in a repeat.

SMILES	Pf Dd2 inh	IDH1 R132H inh	GASC1 inh
COc1ccc(CN(C)C[C@@H]2Oc3ccc(N(C)C)cc3CC(=O)N([C@@H](C)CO)C[C@H]2C)cc1	-9	-1	5
C[C@@H]1CCCCO[C@H](CN(C)S(=O)(=O)c2cccs2)[C@H](C)CN([C@@H](C)CO)C(=O)c2cc(NC(=O)NC3CCCCC3)ccc2O1	-84*	2	x
CO[C@@H]1CN(C)C(=O)c2cc(NC(=O)C3CC3)ccc2OC[C@@H](C)N(Cc2cc(F)ccc2F)C[C@@H]1C	-64	-1	-2
C[C@H](CO)N1C[C@H](C)[C@H](CN(C)Cc2ccc(C(F)(F)F)cc2)Oc2c(NC(=O)C3CCCCC3)cccc2C1=O	-30	x	1
C[C@@H]1CN([C@H](C)CO)C(=O)c2cc(C#Cc3cccc(F)c3)cnc2O[C@@H]1CN(C)C(=O)c1ccccc1F	-81*	-1	0
C[C@@H]1CCCCO[C@H](CN(C)S(=O)(=O)c2cccs2)[C@@H](C)CN([C@H](C)CO)C(=O)c2cc(NC(=O)NC3CCCCC3)ccc2O1	-46	x	1
O=C(NCC[C@H]1CC[C@H](NS(=O)(=O)c2cccc(F)c2)[C@H](CO)O1)C1CCC1	1	0	-2
C[C@H](O)C#Cc1cnc2c(c1)C(=O)N([C@@H](C)CO)C[C@H](C)[C@H](CN(C)Cc1ccc(-c3ccccc3)cc1)O2	-2	x	2
COc1ccc(CN2CC3(CN(C(=O)Cc4ccccc4)C3)c3c([nH]c4cc(OC)ccc34)[C@H]2CO)cc1	-89*	x	-1
O=C(NCC[C@@H]1CC[C@@H](NC(=O)C2CCCCC2)[C@H](CO)O1)c1cc(Cl)cc(Cl)c1	8	0	-1
COc1ccc(C#Cc2cnc3c(c2)C(=O)N([C@H](C)CO)C[C@@H](C)[C@H](CN(C)C)O3)cc1	-19	0	-1
Cc1ccc(S(=O)(=O)Nc2ccc3c(c2)C(=O)N([C@@H](C)CO)C[C@@H](C)[C@@H](CN(C)C(=O)Nc2cccc4ccccc24)OCCCC[C@H](C)O3)cc1	-84*	x	-2
CC(=O)N1[C@@H]2Cn3c(ccc(C4=CCCC4)c3=O)[C@H]1[C@@H](C(=O)NCc1ccccc1)[C@@H]2CO	6	x	0
C[C@@H]1CN([C@@H](C)CO)C(=O)c2cc(NC(=O)NC3CCCCC3)ccc2O[C@@H](C)CCCCO[C@@H]1CN(C)S(=O)(=O)c1cccs1	-89*	0	-1
COc1ccc2c3c([nH]c2c1)[C@H](CO)N(C(=O)Cc1ccccc1)CC31CN(C(=O)Cc2ccccc2)C1	-83*	x	-1
O=C([C@H]1[C@H](CO)[C@H]2Cn3c(cccc3=O)[C@H]2N1CC1CCCCC1)N1CCOCC1	-2	x	4
C[C@@H]1CN([C@H](C)CO)C(=O)c2cc(NC(=O)Nc3ccccc3)ccc2O[C@@H](C)CCCCO[C@H]1CN(C)Cc1ccc2c(c1)OCO2	-82*	x	2
C[C@@H]1CN([C@@H](C)CO)S(=O)(=O)c2ccc(C#Cc3ccc(F)cc3)cc2O[C@H]1CN(C)S(=O)(=O)c1ccc(F)cc1	-68	x	-4
CN1CCN(C(=O)C[C@@H]2CC[C@H](NC(=O)Nc3ccccc3F)[C@H](CO)O2)CC1	-7	0	0
C[C@H](CO)N1C[C@H](C)[C@H](CN(C)S(=O)(=O)c2cccs2)Oc2ncc(-c3ccccc3)cc2C1=O	-2	-1	-1
C[C@@H]1CN([C@H](C)CO)S(=O)(=O)c2ccc(-c3cccnc3)cc2O[C@H]1CN(C)Cc1ccncc1	-25	1	1
C[C@@H]1CN([C@H](C)CO)C(=O)c2c(c3ccccc3n2C)-c2ccccc2CO[C@@H]1CN(C)C(=O)N[C@H](C)c1ccccc1	-30	-5	2
C[C@@H]1CN([C@H](C)CO)C(=O)c2cccc(NC(=O)CCCCCC(=O)Nc3ccccc3N)c2O[C@H]1CN(C)Cc1ccc(Cl)c(Cl)c1	-86*	0	1
C[C@H]1CN([C@@H](C)CO)C(=O)c2cccc(NC(=O)CCCCCC(=O)Nc3ccccc3N)c2O[C@@H]1CN(C)Cc1ccccc1	x	x	-3
CCc1csc(N2[C@H](C#N)[C@@H](c3ccc(-c4ccc(F)cc4)cc3)[C@@H]2CO)n1	-12	x	-3
SMILES	Pf Dd2 inh	IDH1 R132H inh	GASC1 inh
CCCNC(=O)N1CC(=O)N2[C@H](CO)[C@H](c3ccc(C#CCC4CCCC4)cc3)[C@@H]2C1	-24	x	0
CCC(=O)N1CC2(CN(Cc3ccncc3)C2)c2c(n(C)c3cc(OC)ccc23)[C@H]1CO	-16	x	1
C[C@@H]1CCCCO[C@@H](CN(C)CC2CCCCC2)[C@H](C)CN([C@@H](C)CO)C(=O)c2cc(NC(=O)Nc3ccc(C(F)(F)F)cc3)ccc2O1	-64	x	-2
CO[C@@H]1CN(C)C(=O)c2cc(NC(=O)C3CCOCC3)ccc2OC[C@H](C)N(C(=O)c2ccccc2)C[C@H]1C	x	0	1
C[C@H](CO)N1C[C@H](C)[C@@H](CN(C)Cc2ccc(C(=O)Nc3ccccc3N)cc2)Oc2ccc(NC(=O)Cc3ccccc3)cc2CC1=O	-83*	-1	0
CCC(=O)N1CC2(CCN(Cc3ccc(Cl)cc3)CC2)c2c(n(C)c3cc(OC)ccc23)[C@H]1CO	-83*	x	0
N#Cc1ccc(-c2ccc(C3[C@@H]4CN(C(=O)C5CCC5)C[C@H]3N4)cc2)cc1 (stereo not given in full)	-91*!	x	-3
CCC(=O)N1[C@H](CO)[C@H](c2ccc(C3=CCCCC3)cc2)[C@H]1CNCC1CCC1	-85*	x	0
C[C@@H]1CCCCO[C@H](CN(C)C(=O)Nc2ccc(C(F)(F)F)cc2)[C@@H](C)CN([C@@H](C)CO)C(=O)c2cc(NC(=O)c3ccncc3)ccc2O1	-63	0	-3
C[C@@H]1CN([C@H](C)CO)C(=O)c2cc(C#Cc3cccc(F)c3)cnc2O[C@H]1CN(C)C(=O)c1ccccc1F	-85*	-5	0
Cc1noc(C)c1S(=O)(=O)N(C)C[C@H]1OCCCC[C@H](C)Oc2ccc(NC(=O)Nc3cccc4ccccc34)cc2C(=O)N([C@@H](C)CO)C[C@@H]1C	-85*	3	-3
CCC(=O)N1[C@H](CO)[C@H](c2ccc(C3=CCCCC3)cc2)[C@@H]1CNC1CCCC1	-76	x	0
COc1cc(CN2CC3(CCN(C(=O)Nc4c(C)noc4C)CC3)c3c([nH]c4cc(OC)ccc34)[C@@H]2CO)cc(OC)c1	-30	x	2
CCCC#Cc1ccc([C@@H]2[C@H](CO)N3CCCCN(S(=O)(=O)Cc4ccccc4)C[C@@H]23)cc1	-84*	x	0
Cc1noc(C)c1NC(=O)N(C)C[C@@H]1Oc2ccc(NC(=O)C3CCCCC3)cc2CC(=O)N([C@@H](C)CO)C[C@@H]1C	14	0	1
